Test results as given in ChEMBL document CHEMBL4325904 (Eur J Med Chem, 2019).

Experiments:
[1] = organism: Homo sapiens; assay: Selectivity ratio of IC50 for human HDAC10 to IC50 for recombinant N-terminal GST-tagged human HDAC6 (1 to 1215 residues)
[2] = Drug uptake in human A549 cells cytoplasm at 1 uM after 2 hrs by naphthalimide dye-based inverted light fluorescence confocal microscopic analysis; type: ADME, subcellular; details: a549, 2 h
Outline: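 A549 cells incubated 2 hours with compound at 1 µM; intracellular distribution imaged by confocal microscopy with 405 nm laser excitation, emission collected at 460–560 nm.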

[3] = target: T1, Histone deacetylase 8 (Homo sapiens, UniProt Q9BY41); assay: Inhibition of recombinant C-terminal His-tagged human HDAC8 (1 to 377 residues) expressed in Baculovirus infected insect cells using RHK-K(Ac)-AMC as substrate by fluorimetric assay
T1 sequence (Q9BY41 whole entry): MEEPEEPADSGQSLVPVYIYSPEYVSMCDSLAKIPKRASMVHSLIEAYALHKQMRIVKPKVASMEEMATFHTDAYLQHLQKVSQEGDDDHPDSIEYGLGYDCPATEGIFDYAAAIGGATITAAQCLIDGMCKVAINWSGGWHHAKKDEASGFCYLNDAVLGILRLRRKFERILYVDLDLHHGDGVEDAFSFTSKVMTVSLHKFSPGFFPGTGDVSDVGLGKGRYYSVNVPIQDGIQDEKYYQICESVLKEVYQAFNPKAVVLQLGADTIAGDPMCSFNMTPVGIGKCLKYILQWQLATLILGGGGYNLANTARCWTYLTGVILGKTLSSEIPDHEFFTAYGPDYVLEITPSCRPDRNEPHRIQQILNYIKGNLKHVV

[4] = organism: Homo sapiens; assay: Selectivity ratio of IC50 for recombinant N-terminal GST-tagged human HDAC7 (518 to 991 residues) to IC50 for recombinant N-terminal GST-tagged human HDAC6 (1 to 1215 residues)
[5] = target: Histone deacetylase 1 (Homo sapiens, UniProt Q13547); assay: Inhibition of recombinant full length C-terminal FLAG/His-tagged human HDAC1 (1 to 482 residues) expressed in sf21 cells using RHK-K(Ac)-AMC as substrate by fluorimetric assay
Chain of Histone deacetylase 1 (Q13547 whole entry, the tested form may be a part): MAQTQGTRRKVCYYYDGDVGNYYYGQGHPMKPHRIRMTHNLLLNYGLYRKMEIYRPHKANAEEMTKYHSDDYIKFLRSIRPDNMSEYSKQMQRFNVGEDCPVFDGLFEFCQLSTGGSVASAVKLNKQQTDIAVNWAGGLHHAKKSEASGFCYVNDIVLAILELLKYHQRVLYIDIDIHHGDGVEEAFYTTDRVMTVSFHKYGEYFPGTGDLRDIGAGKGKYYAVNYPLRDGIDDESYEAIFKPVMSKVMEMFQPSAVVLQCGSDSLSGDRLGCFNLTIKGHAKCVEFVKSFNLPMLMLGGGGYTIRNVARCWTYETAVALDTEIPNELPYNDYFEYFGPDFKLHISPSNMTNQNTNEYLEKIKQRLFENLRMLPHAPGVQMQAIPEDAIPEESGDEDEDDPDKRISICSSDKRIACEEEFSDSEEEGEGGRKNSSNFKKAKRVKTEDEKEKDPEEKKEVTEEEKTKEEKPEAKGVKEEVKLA

[6] = organism: Homo sapiens; assay: Selectivity ratio of IC50 for recombinant full length C-terminal GST-tagged human HDAC2 (1 to 488 residues) to IC50 for recombinant N-terminal GST-tagged human HDAC6 (1 to 1215 residues)
[7] = target: T2, Histone deacetylase 7 (Homo sapiens, UniProt Q8WUI4); assay: Inhibition of recombinant N-terminal GST-tagged human HDAC7 (518 to 991 residues) expressed in Baculovirus infected insect cells using Boc-K(Ac)-AMC as substrate by fluorimetric assay
T2 sequence (Q8WUI4 whole entry): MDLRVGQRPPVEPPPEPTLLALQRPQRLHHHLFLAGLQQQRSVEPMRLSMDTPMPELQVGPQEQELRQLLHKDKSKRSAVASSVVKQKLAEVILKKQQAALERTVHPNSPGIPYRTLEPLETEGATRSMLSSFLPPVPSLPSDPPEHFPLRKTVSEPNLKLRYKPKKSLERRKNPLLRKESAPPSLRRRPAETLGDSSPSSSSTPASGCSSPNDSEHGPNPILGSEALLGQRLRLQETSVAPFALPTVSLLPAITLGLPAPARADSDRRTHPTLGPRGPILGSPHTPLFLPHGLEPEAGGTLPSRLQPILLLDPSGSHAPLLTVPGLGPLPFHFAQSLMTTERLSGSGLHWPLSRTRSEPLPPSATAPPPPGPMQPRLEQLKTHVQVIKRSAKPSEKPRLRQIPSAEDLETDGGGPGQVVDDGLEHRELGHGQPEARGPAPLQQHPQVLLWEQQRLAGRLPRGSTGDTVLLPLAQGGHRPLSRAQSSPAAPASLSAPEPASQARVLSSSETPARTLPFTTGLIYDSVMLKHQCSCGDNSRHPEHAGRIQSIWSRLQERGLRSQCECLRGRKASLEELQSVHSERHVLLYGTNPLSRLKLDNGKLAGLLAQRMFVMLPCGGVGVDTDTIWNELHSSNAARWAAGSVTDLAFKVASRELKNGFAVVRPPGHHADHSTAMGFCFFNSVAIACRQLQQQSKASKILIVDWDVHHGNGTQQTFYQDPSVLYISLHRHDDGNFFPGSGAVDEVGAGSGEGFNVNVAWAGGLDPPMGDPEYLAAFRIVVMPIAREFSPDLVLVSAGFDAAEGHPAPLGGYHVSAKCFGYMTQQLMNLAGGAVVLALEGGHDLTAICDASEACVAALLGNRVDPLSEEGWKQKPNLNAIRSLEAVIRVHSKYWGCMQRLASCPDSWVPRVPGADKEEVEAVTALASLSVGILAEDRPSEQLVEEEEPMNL

[8] = organism: Homo sapiens; assay: Selectivity ratio of IC50 for recombinant C-terminal His-tagged human HDAC5 (656 to 1122 residues) to IC50 for recombinant N-terminal GST-tagged human HDAC6 (1 to 1215 residues)
[9] = organism: Homo sapiens; assay: Selectivity ratio of IC50 for recombinant full length C-terminal FLAG/His-tagged human HDAC1 (1 to 482 residues) to IC50 for recombinant N-terminal GST-tagged human HDAC6 (1 to 1215 residues)

| Ratio IC50 [1] | Drug uptake [2] | IC50 [3] | Ratio IC50 [4] | IC50 [5] | Ratio IC50 [6] | IC50 [7] | Ratio IC50 [8] | Ratio IC50 [9] | Compound |
| --- | --- | --- | --- | --- | --- | --- | --- | --- | --- |
| 190 | Active | 2460 nM | 910 | 1980 nM | 240 | 3200 nM | 970 | 560 to 566 | O=C(CCCCCN1C(=O)c2cccc3c(NCc4ccccc4)ccc(c23)C1=O)NO |
| 67 | Active | 1520 nM | 1900 | 590 nM | 88 | 9400 nM | 1100 | 120 to 123 | CCCNc1ccc2c3c(cccc13)C(=O)N(CCCCCC(=O)NO)C2=O |
